Compound activity: PubChem BioAssay, several laboratories
Lmaj promast = Leishmania major promastigote growth inhibition; Leishmania major promastigotes, resazurin fluorescence viability; inhibition, % at 10 µM; 9% of 200,000 active; AID 1063; in the data active = inhibition above about 50%;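 note: promastigotes grown with compound for 44 hours at 28 °C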
bCat nuc transl = beta-catenin nuclear translocation modulation. HeLa beta-catenin nuclear translocation, immunofluorescence imaging. nuclear translocation activity, % at 5 µM. 0.3% of 190,000 active. AID 1665;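 active = nuclear translocation activity above 50% at 5 µM, with a well cell count of 50 or more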;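 note: per-cell ratio of nuclear to cytoplasmic median beta-catenin stain intensity; plate controls were DMSO negative control for no effect and GSK-3 inhibitor IX positive control for full effect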
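Assay system: human HeLa cells, native beta-catenin; doses: 5 µM primary, 0.02–20 µM confirmation; incubation: compound treatment 24 h, 37°C, 5% CO2; technique: fluorescence imaging of beta-catenin antibody stain plus DAPI; measure: % activation, nuclear-to-cytoplasmic median beta-catenin signal ratio per cell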
CHOP inhibitor = blocks CHOP induction under ER stress | CHO-K1 CHOP-promoter luciferase, tunicamycin-induced, 15-18 h | 3.8% of 220,000 active | inhibition, % at 10 µM;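 active = compounds that reduced the stress-induced luciferase reporter signal by more than about 70% of percent inhibition, limit read from the data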;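 note: 0% = tunicamycin plus vehicle and 100% = wells without tunicamycin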
Autophagy HCS = alters autophagy in cells; AID 463193; 0.98% of 190,000 active; MEF GFP-LC3 puncta imaging; test concentration mostly 10 µM; calls only at 10 µM (by protocol);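 active = percentage of spot-positive cells more than 3 SD above its plate mean, without a fluorescence outlier flag or 80% toxicity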;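 note: spot-positive cell cutoff set from DMSO-treated cells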
Dynein transport = blocks dynein driven cargo transport along microtubules. 3617.4 mouse cells, GR-EGFP nuclear translocation imaging; test concentration mostly 20 µM; stimulated with dexamethasone, 1 µM; stronger effect = lower value. z-score, hits read low. 0.47% of 220,000 active. AID 1381;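 active = plate z-score of nuclear minus cytoplasmic receptor signal below a set negative limit, without overly bright fluorescence or cell loss, cut at about -3.5 in these data, passing the limit was not always enough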;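 note: z-score of nuclear minus cytoplasmic ring GR-EGFP intensity difference per well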
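medium = tetracycline-free induction medium containing charcoal-stripped FBS | also added = 1.0 µM final dexamethasone stimulus | schedule = 48 h induction, 1 h compound, 30 min dex at 37 °C | technique = fixed, Hoechst-stained cells imaged at 10x for EGFP | measure = GR-EGFP nuclear translocation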
MT stabilize HCS = microtubule stabilizers in HeLa cells; % tubulin-high responders, % at 10 µM; HeLa tubulin immunostaining HCS, 24 h; share of cells brighter than vehicle mean+2SD; 0.83% of 200,000 active;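 active = plate Z-score above 3 for both tubulin-high and condensed-nucleus cell shares, with cell loss under 80%, at 10 µM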;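 note: anti alpha tubulin signal scored within the nucleus-defined area of each cell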
Starred values were filed as active, the others as inactive; i = inactive; u = inconclusive; x = no result shown; + = active, no number. Hits are enriched below; roughly 12% of the tested compounds scored in any of these assays.

SMILES | Lmaj promast | bCat nuc transl | CHOP inhibitor | Autophagy HCS | Dynein transport | MT stabilize HCS
CCN(C(=O)c1ccc2c(Cl)c3c(nc2c1)CCC3)c1ccc(C)c(C)c1 | 19.7 | 2.6 | 91.0* | i | -1.84 | 3.1
Cc1nn(C(=O)c2cccs2)c(C)c1CN1C(=O)c2ccccc2C1=O | -9.2 | x | 81.0* | i | -0.733 | 2.0
N#CC(c1ccccc1)N(CCCCl)C(=O)c1ccc(Br)cc1 (stereo not given) | 15.0 | 3.7 | 57.2 | i | -0.0584 | 2.1
COc1ccc(OC)c(NC(=S)N2CCC(C(O)(c3ccccc3)c3ccccc3)CC2)c1 | 15.7 | 3.6 | 13.0 | i | 1.39 | 7.1
Cc1cccc2cc(CN(Cc3cccnc3)C(=S)NCCCN(C)C)c(=O)[nH]c12 | -6.8 | 0.5 | 6.3 | i | -0.996 | 1.5
CCCCCCCCn1c2c(c(=N)c3ccccc31)CCC2 | 100.4* | 4.1 | 77.2* | i | -1.11 | 5.8
O=c1c2cc(N3CCOCC3)ccc2[nH]c(=S)n1Cc1ccc(Cl)cc1 | 7.9 | x | 70.5* | i | 0.0874 | 1.9
CCCOc1cc(N(CC)CC)ccc1/C=C(/C#N)c1nc2ccc(C)cc2[nH]1 | 66.0* | -1.4 | 41.2 | + | -0.173 | 2.3
CCc1cccc(C)c1NC(=O)CN(C)Cc1ccc(Br)cc1 | 21.8 | 2.9 | 51.4 | i | -0.483 | 2.9
O=C(c1cccc(F)c1)N1CCN(C(=O)c2cc(-c3ccc(Cl)cc3Cl)on2)CC1 | 4.0 | x | 74.4* | i | -0.218 | 3.4
Cc1ccc(NC(=O)c2cccs2)cc1S(=O)(=O)Nc1cccc(Cl)c1 | 50.6* | -1.9 | 41.1 | i | -1.08 | 3.1
O=C(CSC(=S)N1CCCCC1)N1N=CCC1c1ccccc1 (stereo not given) | 51.1* | -1.2 | 10.0 | i | -0.489 | 1.8
O=c1[nH][nH]cc1C=Nc1ccccc1Cl | -3.7 | -2.8 | 19.9 | i | 1.04 | 2.3
N#Cc1cc2sc3nc4ccccc4n3c2cc1C#N | -4.9 | 1.3 | 13.0 | i | -0.786 | 3.0
CCN1CCN(Cc2ccc(OCc3ccccc3)c(OC)c2)CC1 | 65.1* | 0.4 | -16.0 | i | 1.35 | 4.9
OCCN1CCN(c2nc(-c3ccccc3)c3cc(Cl)ccc3n2)CC1 | 9.7 | 1.3 | 38.6 | i | 0.176 | i
CC(C)CCNC(=O)CO/N=C/c1ccccc1OC(F)F | -7.5 | 0.6 | 11.2 | i | -1.02 | 4.7
Cn1c(N)c(C(=O)COC(=O)c2cc(-c3ccccc3)nc3ccccc23)c(=O)n(Cc2ccccc2)c1=O | -3.0 | x | 17.5 | i | 0.601 | 4.5
O=c1[nH]c(Nc2nc3ccccc3o2)nc2c1CCCC2 | 95.3* | 13.7 | 96.6* | u | 0.0978 | 2.9
O=C1N=C(N2CCOCC2)S/C1=C\c1ccc(-c2ccccc2Cl)o1 | 1.1 | -1.1 | 9.7 | + | 2.87 | 7.6
Cc1c(NS(=O)(=O)c2cc(NC(=O)CCN3CCCC(C)C3)ccc2Cl)c(=O)n(-c2ccccc2)n1C (stereo not given) | -7.3 | 0.4 | -11.4 | i | -0.2 | 1.9
CCC1CCC2(CC1)NC(=O)N(CC(=O)Nc1cc(C)on1)C2=O (stereo not given) | 62.3* | x | 24.7 | i | 0.41 | 2.2
COc1ccc(/C=C/C(=O)NC(=S)Nc2ccc(S(=O)(=O)Nc3cc(OC)ncn3)cc2)cc1 | -4.6 | 1.9 | 20.1 | i | -0.172 | 2.0
CCc1cc(C(=O)Nc2cc(S(=O)(=O)N(C)C)ccc2C)sc1C | 98.8* | -3.4 | 10.6 | i | 1.16 | 3.1
CCCCN(CC(=O)Nc1c(C)cccc1CC)C(=O)SCC | 0.0 | -4.8 | 32.3 | i | -0.162 | 1.9
SMILES | Lmaj promast | bCat nuc transl | CHOP inhibitor | Autophagy HCS | Dynein transport | MT stabilize HCS
O=C(c1ccccc1)c1nc2ccccc2n(CCCn2c(=O)c(C(=O)c3ccccc3)nc3ccccc32)c1=O | 17.9 | -1.5 | 19.6 | i | -0.286 | 4.5
COc1cc(Nc2ccc(C)cc2)c([N+](=O)[O-])nc1[N+](=O)[O-] | 14.9 | 5.0 | -59.1 | i | -0.236 | 2.7
NNc1nc2c(-c3ccc(F)cc3)nnn2c2ccccc12 | 96.8* | -1.8 | 9.8 | i | 0.709 | 5.2
CC(C)CCN1CCN(Cc2nc(-c3ccccc3)cs2)CC1CCO (stereo not given) | 84.9* | 0.5 | -12.2 | i | -0.741 | 1.5
CCCc1cc(-c2[nH]ncc2-c2ccc3c(c2)OCCCO3)c(O)cc1OC | 7.3 | 2.8 | 69.2 | i | -0.311 | 47.0*
O=C(NC1CCS(=O)(=O)C1)c1cccc(S(=O)(=O)N2CCCC2)c1 (stereo not given) | -1.5 | -3.9 | 2.7 | i | 0.654 | 1.0
COc1ccc(-c2cc(=Nc3ccc(C)cc3)c3ccccc3o2)cc1 | 63.5* | -1.5 | 14.7 | i | 0.419 | 2.3
CCOC(=O)Cc1cc(=O)n2[nH]c(C(C)(C)C)cc2n1 | x | 1.1 | -13.2 | x | 0.904 | x
O=C1SC(SCc2ccccc2)=N/C1=C\c1ccc(C(=O)O)cc1 | -5.7 | 0.2 | 42.8 | i | -0.121 | 1.3
Cc1nn(C)c(C)c1NC(=O)CSc1nc(-c2ccccc2Cl)nc2c1cnn2-c1ccccc1 | -0.9 | 1.0 | 18.6 | i | -0.129 | 2.7
COc1ccc(NC(=S)N(CCCN2CCC(C)CC2)Cc2cccs2)cc1 | 41.7 | x | 0.3 | i | 0.226 | 4.2
CCOC(=O)c1sc(=NC(=O)c2ccc(C)cc2)n(C)c1C | -6.3 | -2.1 | 21.8 | i | -0.505 | 4.0
Cc1nc2ccc(NC(=O)c3cccc(S(=O)(=O)N(C)c4ccccc4)c3)cc2s1 | 98.8* | 2.3 | 36.8 | i | 0.271 | 2.0
Cc1ccc(-c2cc(C(F)F)n3ncc(C(=O)N4CCN(c5ccccn5)CC4)c3n2)cc1 | 100.2* | 1.1 | 57.6 | x | -0.717 | 2.5
Cn1c(=O)[nH]c(=O)c2c1nc(Br)n2CCCSc1nc2ccccc2o1 | 6.9 | x | -7.9 | i | -0.998 | 24.6*
CCN(CC)CCNC(=S)Nc1ccc2nc3n(c(=O)c2c1)CCCCC3 | 3.2 | -0.5 | 28.1 | i | -0.431 | 3.2
CC(C)N(C(=O)CS(=O)(=O)c1ccc(Cl)c(Cl)c1)C(C)C | 85.4* | 0.9 | 3.9 | i | 0.696 | 4.2
Cc1ccc(N/N=C/c2c(C)c(C#N)c(=O)n(C)c2O)cc1C | 80.1* | 0.3 | 18.9 | i | -0.238 | 2.5
CCOc1ccc(N=Nc2c(=O)[nH]n3c(=O)c4c([nH]c23)CCCC4)cc1 | -1.2 | 3.3 | 87.3* | i | -0.488 | 8.8
C=CCn1c(=O)c2ccc(C(=O)NCc3ccccc3)cc2n(Cc2ccc(Cl)cc2)c1=O | -1.7 | -1.0 | 86.5* | i | -0.0902 | 3.3
NS(=O)(=O)c1cc(C(=O)OCC(=O)Nc2ccc(N3CCCCC3)cc2)ccc1Cl | x | 5.0 | 0.5 | x | 3.69 | x
CCOC(=O)N1CCC(=NNc2ccnc3cc(Cl)ccc23)CC1 | 61.4* | 0.9 | -3.4 | i | 1.68 | 2.4
CN1CCN(NC(=S)Nc2ccc(Oc3ccccc3)cc2)CC1 | 5.8 | 0.2 | 23.0 | i | 0.263 | 6.3
N#Cc1ccc[n+](CC(=O)c2ccc(NC(=O)c3ccccc3)cc2)c1 | x | -1.0 | -14.5 | x | -1.11 | x
Cc1[nH]n(-c2ccccc2)c(=O)c1C(C[N+](=O)[O-])c1ccc(Br)cc1 (stereo not given) | 100.3* | -5.1 | 16.7 | i | -2.94 | 2.1
